Compound activity: PubChem BioAssay, several laboratories
Compounds with a hit are over-represented: about 2.1% of the library has one in this group of screens.
Cardiac RTF inh = cardiac RTF calcium sensitivity inhibitors, primary screen, biochemical, IANBD-TnC fluorescence, EC70 calcium; actives 0.12% (n = 340,000); Troponin I, cardiac muscle (Homo sapiens) + Troponin T, cardiac muscle (Homo sapiens) + …; IANBD-labeled cardiac RTF, Ca2+ fluorescence; AID 493244, 2011; inhibition, % at 7.15 µM;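 active = inhibition above the mean inhibition of all tested compounds plus 3 SD, cut at about 17% in these data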;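 note: assay run at fixed EC70 calcium of 1.6 mM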
Efflux pump inh = inhibitors of Candida efflux pumps in yeast, primary screen, S. cerevisiae, Nile Red, multiplex; S. cerevisiae Candida pump triplex; inhibition, % at 10 µM; actives 0.44% (n = 330,000); AID 485275, 2010;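 active = plate passing quality check with inhibition over a set limit, or well fluorescence over plate mean plus 4 SD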;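 note: Nile Red retained in pooled yeast measured as flow cytometry median fluorescence; 0% = buffer negative control and 100% = Enniatin B positive control; higher means more Nile Red kept so more efflux inhibition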
SUMO Mot1 rescue = yeast Mot1-301 growth rescue at high temperature, primary screen, SUMOylation pathway inhibitor project, S. cerevisiae, ATP luminescence, 38.5C; growth rescue, % at 18.8 µM; AID 2716, 2010; S. cerevisiae Mot1-301 growth rescue; percent above DMSO median, 100 means doubled; actives 1% (n = 320,000);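 active = every valid replicate shows activation above 250% relative to neutral control wells; inactive = the rest, any valid replicate at or below 250%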;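 note: OY570 slx delta 5 strain wells were the positive control but not used for scaling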
UCH37 inh = inhibitors of human UCH37 deubiquitinase, primary screen, biochemical, Ub-AMC cleavage, fluorescence; Ubiquitin carboxyl-terminal hydrolase isozyme L5 (Homo sapiens), Q9Y5K5; purified proteasome/UCH37; inhibition, % (concentration not given with the values); actives 0.33% (n = 330,000);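 active = mean inhibition over replicate wells above about 20%, limit read from the data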;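 note: 0% = compound-free wells with enzyme and 100% = wells lacking proteasome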
Target sequence (Q9Y5K5 whole entry, looked up): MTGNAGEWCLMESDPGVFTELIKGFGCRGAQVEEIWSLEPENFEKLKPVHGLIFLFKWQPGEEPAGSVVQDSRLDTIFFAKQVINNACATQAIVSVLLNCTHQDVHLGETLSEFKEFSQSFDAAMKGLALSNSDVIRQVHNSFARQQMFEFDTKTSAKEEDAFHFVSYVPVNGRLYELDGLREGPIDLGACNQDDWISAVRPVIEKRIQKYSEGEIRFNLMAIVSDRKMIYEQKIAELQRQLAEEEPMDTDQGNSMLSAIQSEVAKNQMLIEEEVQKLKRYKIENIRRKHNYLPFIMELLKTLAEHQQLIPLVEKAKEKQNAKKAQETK
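Signal – fluorescence, ex 355 nm, em 460 nm · System – Proteasome-bound UCH37 · Input – 0.15 nM proteasome as dispensed · Timing – 30 min preincubation with enzyme, 25 min cleavage at room temperature · Read-out basis – percent inhibition of cleavage signal versus uninhibited and no-proteasome wells · Medium – Tris-HCl pH 7.4 with ATP-MgCl2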
RTF Ca sens act = cardiac RTF calcium sensitivity activators, primary screen, biochemical, IANBD-TnC fluorescence, EC20 calcium; activation, % at 7.2 µM; AID 493008, 2010; IANBD-labeled TnC RTF fluorescence at EC20 calcium; 0% EC20 calcium, 100% full calcium; actives 0.24% (n = 340,000);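 active = activation above the mean over all tested compounds plus 3 SD, cut at about 30% in these data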;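 note: rise in fluorescence read as greater calcium sensitivity of cardiac thin filaments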
ARNT TACC3 PPI = disruptors of ARNT/TACC3 protein interaction, primary screen, biochemical, AlphaScreen, single concentration | Transforming acidic coiled-coil-containing protein 3 (Homo sapiens), Q9Y6A5 | AlphaScreen His-ARNT PAS-B/GST-TACC3 binding, luminescence; TACC3 fragment carries E629A point mutation | inhibition, % at 9.99 µM | actives 0.66% (n = 390,000) | AID 623870, 2012;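 active = mean inhibition of replicates at least 50% and at least half of replicates each reaching 50%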;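 note: 0% = complete ARNT plus TACC3 wells and 100% = ARNT alone without TACC3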
Starred values were filed as active, the others as inactive.

Screening CC(C)C[C@H](N)C(=O)N1CCC(C(=O)N[C@H](C(=O)NCc2ccc(F)cc2)C(C)C)CC1 returned Cardiac RTF inh -10, Efflux pump inh 0, SUMO Mot1 rescue 370, UCH37 inh 2, RTF Ca sens act 10 and ARNT TACC3 PPI -3.
Screening O=C(NN=Cc1ccc(N2CCCC2)c([N+](=O)[O-])c1)c1cccnc1 returned UCH37 inh 21*.
For CCC(=O)N1CCC2(CC1)Oc1ccc(Cl)cc1C(=O)C21CC(c2ccccc2)=NO1 (stereo not drawn) the results were Cardiac RTF inh -25, Efflux pump inh 0, SUMO Mot1 rescue -10, UCH37 inh 4, RTF Ca sens act -8 and ARNT TACC3 PPI 2.
For CN1CCCCCC1C(=O)N1CCC(N2CCC(C(=O)N3CCOCC3)CC2)CC1 (stereo not drawn) the results were Cardiac RTF inh -5, Efflux pump inh 0, SUMO Mot1 rescue 270*, UCH37 inh -2, RTF Ca sens act -4 and ARNT TACC3 PPI -4.
Screening O=C(NNc1ccc(-c2csnn2)cc1)c1cc(Cl)cc(Cl)c1 returned Efflux pump inh 0, SUMO Mot1 rescue 283* and UCH37 inh 3.
Screening COc1ccc(Cc2nnc(N/N=C/c3ccc(O)cc3)[nH]c2=O)cc1OC returned Cardiac RTF inh 0, Efflux pump inh 0, SUMO Mot1 rescue 4, RTF Ca sens act 7 and ARNT TACC3 PPI 92*.
CC(=O)Cn1cnc2sc(-c3ccccc3)cc2c1=O was read as Cardiac RTF inh 0, Efflux pump inh 0, SUMO Mot1 rescue -1, UCH37 inh 2, RTF Ca sens act 2 and ARNT TACC3 PPI -1.
Screening Cn1c(=O)n(C)c2cc(/C=N/NC(=O)c3ccncc3)ccc21 returned Efflux pump inh 0 and SUMO Mot1 rescue -9.
For O=C(Nc1nnc(C2=COCCO2)o1)c1ccc([N+](=O)[O-])cc1 the results were Cardiac RTF inh -4, Efflux pump inh 0, SUMO Mot1 rescue 5, UCH37 inh 7, RTF Ca sens act 0 and ARNT TACC3 PPI 41*.
Cc1cc(NC(=O)CSc2nnc(-c3ccco3)o2)no1 was read as Cardiac RTF inh -5, Efflux pump inh 0, SUMO Mot1 rescue 0, UCH37 inh 3, RTF Ca sens act -3 and ARNT TACC3 PPI 59*.
`O=C1C=C(O)c2[nH]c(=O)ccc2C1=O` gave Cardiac RTF inh -1, RTF Ca sens act 0 and ARNT TACC3 PPI 36*.
For CC(=O)n1c(C=Nc2ccc(Cl)cc2)c(O)c2ccccc21 the results were Cardiac RTF inh -1, Efflux pump inh 0, SUMO Mot1 rescue 102, UCH37 inh 3, RTF Ca sens act 38* and ARNT TACC3 PPI 2.
Screening COc1ccccc1-c1sc2cc3c(cc2c1-c1ccc(OCCN2CCCCC2)cc1)OCO3 returned Cardiac RTF inh 7, Efflux pump inh 3, SUMO Mot1 rescue 150, UCH37 inh -8, RTF Ca sens act -5 and ARNT TACC3 PPI -1.
For COc1cccc(-c2coc3c(C)c4oc(=O)c(CCC(=O)O)c(C)c4cc23)c1 the results were Cardiac RTF inh -10, Efflux pump inh 0, SUMO Mot1 rescue -9, UCH37 inh -17, RTF Ca sens act -4 and ARNT TACC3 PPI 62*.
`CCCNC(=O)c1cc(S(=O)(=O)N2CCCCC2)ccc1N1CCOCC1` gave Cardiac RTF inh 6, Efflux pump inh 0, SUMO Mot1 rescue -4, UCH37 inh -3, RTF Ca sens act -2 and ARNT TACC3 PPI -8.
Screening COc1cccc(C=NNC(=O)c2c(-c3ccccc3)noc2C)c1OC returned UCH37 inh -26.
For Cc1nn(C(=O)c2ccccc2)c2c1C(=O)CC(C)(C)C2 the results were Cardiac RTF inh -5, Efflux pump inh 0, SUMO Mot1 rescue 495*, UCH37 inh 1, RTF Ca sens act -2 and ARNT TACC3 PPI -2.
Cc1ccc(-n2nnnc2CNC(=O)c2ccc3c(c2)OCO3)cc1C was read as Cardiac RTF inh -2, Efflux pump inh 0, SUMO Mot1 rescue 330*, UCH37 inh 4, RTF Ca sens act -3 and ARNT TACC3 PPI -1.
CCC(=O)Oc1ccc(C(=O)Nc2cccc(C(=O)NCC(C)C)c2)cc1 was read as Cardiac RTF inh -6, Efflux pump inh 0, SUMO Mot1 rescue active, UCH37 inh 2 and RTF Ca sens act -4.
COc1cc(C=NNC(=O)CN2CCOCC2)ccc1OCC(=O)Nc1ccc(C)c(C)c1 was read as UCH37 inh 0.
`COc1ccc(CCNC(=O)c2ccc3c(c2)N(Cc2ccc(F)cc2)CCS3)c(OC)c1` gave Cardiac RTF inh 0, Efflux pump inh 0, SUMO Mot1 rescue -16, UCH37 inh -81, RTF Ca sens act -1 and ARNT TACC3 PPI -3.
O=C(NN=Cc1coc2ccccc2c1=O)c1cn(-c2ccccc2)nc1-c1ccccc1 was read as UCH37 inh -10.
COc1cc(/C=N/NC(=O)c2nnn(-c3nonc3N)c2-c2cccs2)ccc1O was read as Cardiac RTF inh -4, Efflux pump inh 0, SUMO Mot1 rescue -4 and RTF Ca sens act -4.
`O=C(CON=Cc1cccc([N+](=O)[O-])c1)NC1CCCCCC1` gave UCH37 inh -1.
For COc1ccccc1C(=O)Nc1nnc(CCc2ccccc2)s1 the results were Cardiac RTF inh -2, Efflux pump inh 0, SUMO Mot1 rescue 332*, UCH37 inh 2, RTF Ca sens act -11 and ARNT TACC3 PPI -2.
Screening Cc1sc2nc(-c3ccccn3)[nH]c(=O)c2c1-c1ccccc1 returned Cardiac RTF inh -1, Efflux pump inh 0, SUMO Mot1 rescue -13, UCH37 inh -70, RTF Ca sens act -6 and ARNT TACC3 PPI 79*.
Screening Cc1cc(C)cc(N2CC(C(=O)Nc3cc(C)on3)CC2=O)c1 (stereo not drawn) returned Cardiac RTF inh -9, Efflux pump inh 0, SUMO Mot1 rescue 341*, UCH37 inh -1, RTF Ca sens act -5 and ARNT TACC3 PPI 10.
For CC(=NNC(=S)Nc1ccc(C)cc1)c1ccccn1 the results were Cardiac RTF inh 2, RTF Ca sens act -4 and ARNT TACC3 PPI 62*.
O=C1N=C(N2C=CC(=C3C=CNC=C3)C=C2)/C(=C/N=NC(=O)c2ccccc2)S1 was read as Cardiac RTF inh -4, Efflux pump inh 0, SUMO Mot1 rescue -4, UCH37 inh 24*, RTF Ca sens act -8 and ARNT TACC3 PPI 12.
CCOC(=O)c1ccc(NC(=O)NCc2ccc(OC)cc2)cc1 was read as Cardiac RTF inh -7, Efflux pump inh 0, SUMO Mot1 rescue 6, UCH37 inh 1, RTF Ca sens act -1 and ARNT TACC3 PPI -3.
